Here are results for 2 compounds from ChEMBL document CHEMBL1151465, “Interactions of methylene blue with human disulfide reductases and their orthologues from Plasmodium falciparum” (Antimicrob Agents Chemother, 2008).

In data set [1] the target is T1, Thioredoxin reductase 1, cytoplasmic (Homo sapiens, UniProt Q16881).
T1 sequence (Q16881 whole entry): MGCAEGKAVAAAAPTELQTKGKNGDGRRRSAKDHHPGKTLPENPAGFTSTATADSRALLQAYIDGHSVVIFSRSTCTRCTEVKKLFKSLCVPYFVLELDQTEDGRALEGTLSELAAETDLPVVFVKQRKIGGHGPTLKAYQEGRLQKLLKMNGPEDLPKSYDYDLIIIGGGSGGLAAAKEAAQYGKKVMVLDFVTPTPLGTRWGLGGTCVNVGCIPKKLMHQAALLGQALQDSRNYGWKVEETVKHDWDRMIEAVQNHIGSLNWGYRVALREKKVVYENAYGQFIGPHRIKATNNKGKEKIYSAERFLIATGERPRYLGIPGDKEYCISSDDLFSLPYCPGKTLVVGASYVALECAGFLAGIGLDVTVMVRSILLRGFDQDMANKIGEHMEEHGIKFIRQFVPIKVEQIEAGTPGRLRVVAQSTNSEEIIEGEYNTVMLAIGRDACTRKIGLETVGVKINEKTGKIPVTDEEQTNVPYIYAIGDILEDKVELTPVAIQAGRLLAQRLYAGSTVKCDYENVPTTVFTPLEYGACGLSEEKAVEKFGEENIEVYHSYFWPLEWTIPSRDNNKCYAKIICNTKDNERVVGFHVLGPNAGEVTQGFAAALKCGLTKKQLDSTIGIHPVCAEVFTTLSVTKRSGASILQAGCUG
Nature of the data set: Inhibition of human recombinant TrxR1 at pH 7.4. The essentials:
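Human TrxR (recombinant, or from placenta) was assayed at 10 mU/ml, 25°C, with its physiological substrate. The buffer was 100 mM potassium phosphate and 2 mM EDTA at pH 7.4, with NADPH as reductant. Routine measurements used His-tagged human thioredoxin 1 Cys73Ser. MB came from stocks in water. IC50 values were treated as Ki, assuming noncompetitive inhibition.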

Data set [2] deals with T2, Glutathione reductase, mitochondrial (Homo sapiens, UniProt P00390).
T2 sequence (P00390 whole entry): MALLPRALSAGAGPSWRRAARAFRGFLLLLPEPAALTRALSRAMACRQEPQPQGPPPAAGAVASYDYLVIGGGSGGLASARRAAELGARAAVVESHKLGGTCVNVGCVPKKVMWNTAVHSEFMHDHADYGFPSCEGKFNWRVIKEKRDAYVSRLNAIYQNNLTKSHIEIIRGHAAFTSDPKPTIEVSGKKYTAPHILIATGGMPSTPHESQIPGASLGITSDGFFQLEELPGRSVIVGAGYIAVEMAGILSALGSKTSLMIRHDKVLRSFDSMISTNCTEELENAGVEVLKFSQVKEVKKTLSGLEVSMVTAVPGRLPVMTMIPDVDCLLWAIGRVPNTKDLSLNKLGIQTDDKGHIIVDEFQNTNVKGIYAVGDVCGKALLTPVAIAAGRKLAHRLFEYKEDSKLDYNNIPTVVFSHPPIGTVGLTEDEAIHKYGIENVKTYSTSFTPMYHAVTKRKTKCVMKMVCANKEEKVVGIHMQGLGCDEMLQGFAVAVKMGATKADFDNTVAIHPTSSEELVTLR
Briefly: Inhibition of human recombinant glutathione reductase at pH 6.9. The gist of the method:
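Recombinant human GR was assayed with its physiological disulfide substrate at 10 mU/ml enzyme and 25°C. The buffer was 47 mM potassium phosphate, 1 mM EDTA and 200 mM KCl at pH 6.9, with NADPH as reductant. MB came from stocks in water. IC50 values were treated as Ki, assuming noncompetitive inhibition.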

The target in data set [3] is T3, Dihydrolipoyl dehydrogenase (Plasmodium falciparum, UniProt Q6KCB6).
T3 sequence (Q6KCB6 whole entry): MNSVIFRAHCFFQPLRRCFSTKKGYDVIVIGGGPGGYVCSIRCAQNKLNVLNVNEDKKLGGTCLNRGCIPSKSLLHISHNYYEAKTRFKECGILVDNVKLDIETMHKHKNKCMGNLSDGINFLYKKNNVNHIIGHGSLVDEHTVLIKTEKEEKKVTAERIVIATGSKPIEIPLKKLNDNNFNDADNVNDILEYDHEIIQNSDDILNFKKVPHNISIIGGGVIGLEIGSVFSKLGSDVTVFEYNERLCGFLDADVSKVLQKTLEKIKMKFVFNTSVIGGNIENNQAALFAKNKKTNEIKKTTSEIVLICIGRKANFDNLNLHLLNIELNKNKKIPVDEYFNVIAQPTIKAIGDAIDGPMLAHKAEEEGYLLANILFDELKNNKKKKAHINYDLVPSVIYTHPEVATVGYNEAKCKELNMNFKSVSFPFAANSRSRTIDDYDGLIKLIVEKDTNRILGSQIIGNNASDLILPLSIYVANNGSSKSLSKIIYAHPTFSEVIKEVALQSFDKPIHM
Nature of the data set: Inhibition of Plasmodium falciparum recombinant dihydrolipoamide dehydrogenase at pH 7.3.

Data set [4] in a line: Inhibition of human recombinant glutathione reductase C58A/C63A mutant expressed in Escherichia coli SG5 at pH 6.9.
A short description of data set [5]: Inhibition of Plasmodium falciparum thioredoxin reductase at pH 7.4. The gist of the method:
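Recombinant P. falciparum TrxR, at 25°C in 100 mM potassium phosphate, 2 mM EDTA (pH 7.4). Cognate-substrate reaction was run with 10 mU/ml enzyme, NADPH and P. falciparum thioredoxin 1 as substrate. IC50 taken as Ki, assuming noncompetitive inhibition.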

In data set [6] the target is T4, Dihydrolipoyl dehydrogenase, mitochondrial (Sus scrofa, UniProt P09623).
T4 sequence (P09623 whole entry): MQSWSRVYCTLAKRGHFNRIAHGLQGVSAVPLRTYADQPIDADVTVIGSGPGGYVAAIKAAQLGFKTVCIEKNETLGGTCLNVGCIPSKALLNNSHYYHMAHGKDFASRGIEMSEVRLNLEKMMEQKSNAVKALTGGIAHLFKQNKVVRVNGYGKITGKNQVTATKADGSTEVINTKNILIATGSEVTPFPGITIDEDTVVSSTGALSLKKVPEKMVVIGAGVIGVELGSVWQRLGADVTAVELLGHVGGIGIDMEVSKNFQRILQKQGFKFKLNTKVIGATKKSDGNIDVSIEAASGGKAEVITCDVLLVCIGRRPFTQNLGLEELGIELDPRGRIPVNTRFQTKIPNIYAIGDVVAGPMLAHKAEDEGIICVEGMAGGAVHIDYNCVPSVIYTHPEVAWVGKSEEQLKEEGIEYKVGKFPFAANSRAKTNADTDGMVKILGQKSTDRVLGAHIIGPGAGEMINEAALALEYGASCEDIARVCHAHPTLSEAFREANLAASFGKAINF
Nature of the data set: Inhibition of pig recombinant dihydrolipoamide dehydrogenase at pH 7.3.

A short description of data set [7]: Inhibition of Plasmodium falciparum glutathione reductase at pH 6.9. The essentials:
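Recombinant P. falciparum GR, assayed at 25°C in 47 mM potassium phosphate, 1 mM EDTA, 200 mM KCl (pH 6.9). Physiological GSSG reduction was run with 10 mU/ml enzyme and NADPH. IC50 values were taken as Ki, assuming noncompetitive inhibition.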

In another data set the target is Albumin (Bos taurus, UniProt P02769). Briefly: Binding affinity to bovine serum albumin by fluorescence spectroscopy. It counts as ADME. To be noted: read-out: Kdiss.
The nature of data set [8]: Inhibition of human recombinant glutathione reductase C58A mutant expressed in Escherichia coli SG5 at pH 6.9.
A short description of data set [9]: Inhibition of human recombinant glutathione reductase C63A mutant expressed in Escherichia coli SG5 at pH 6.9.
For a further data set, the system named is Plasmodium falciparum. Nature of the data set: Antiplasmodial activity after 42 hrs against chloroquine-resistant Plasmodium falciparum K1 treated for 6 hrs by Giemsa stain. It counts as functional, organism-based.
Data set [10] in a line: Stability at pH 5.0. It counts as physicochemical. The note with it: buffer.
A short description of data set [11]: Dissociation constant, pKa of the compound. It counts as physicochemical.
A short description of data set [12]: Solubility in 100 mM phosphate buffer at pH 7.0. It counts as physicochemical.

Sequence of Albumin (P02769 whole entry): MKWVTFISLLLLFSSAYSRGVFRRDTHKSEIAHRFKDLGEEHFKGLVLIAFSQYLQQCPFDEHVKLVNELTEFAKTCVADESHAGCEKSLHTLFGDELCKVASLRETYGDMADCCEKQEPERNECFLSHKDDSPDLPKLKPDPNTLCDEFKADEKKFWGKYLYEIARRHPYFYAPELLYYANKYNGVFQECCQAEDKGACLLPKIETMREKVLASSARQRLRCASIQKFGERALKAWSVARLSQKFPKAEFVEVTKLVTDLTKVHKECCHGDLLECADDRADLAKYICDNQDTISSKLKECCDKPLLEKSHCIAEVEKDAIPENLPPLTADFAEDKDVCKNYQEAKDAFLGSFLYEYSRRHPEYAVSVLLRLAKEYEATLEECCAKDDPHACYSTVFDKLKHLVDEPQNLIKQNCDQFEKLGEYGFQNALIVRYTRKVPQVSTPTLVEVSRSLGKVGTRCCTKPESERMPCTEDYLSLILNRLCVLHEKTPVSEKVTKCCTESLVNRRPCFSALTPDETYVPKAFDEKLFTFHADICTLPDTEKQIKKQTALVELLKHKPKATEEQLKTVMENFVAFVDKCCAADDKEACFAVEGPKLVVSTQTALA

Usually IC50 stands for the concentration that gives 50% inhibition. By EC50 is commonly meant the concentration that produces a half-maximal response. `CN(C)c1ccc2nc3ccc(N(C)C)cc3[s+]c2c1.[Cl-]` [METHYLENE BLUE ANHYDROUS]: the IC50 was 30 µM in data set [1]; 16.4 µM in data set [2]; above 1000 µM in data set [3]; “Not Active” in data set [4]; 59 µM in [5]; above 1000 µM in [6]. Further, the IC50 in data set [7] is 5.4 µM; in [8], “Not Active”; in [9], “Not Active”. Further, the Kd on Albumin was 2.9 µM. For the same compound, the EC50 with Plasmodium falciparum was found to be 0.0065 µM. Also, in data set [10], the Stability entry is recorded as “Stable”.
One may read the pKa as the negative logarithm of the acid dissociation constant. Low values mean a stronger acid or weaker base, high ones a weaker acid or stronger base. Usually solubility stands for the concentration that dissolves in the medium under given conditions. A higher solubility goes with much dissolved substance. For the compound `CN(C)c1ccc2c(c1)Sc1cc(N(C)C)ccc1N2` [HYDROMETHYLTHIONINE], the pKa in [11] was determined as 4.5. The same compound showed a solubility in data set [12] below 50 µM.
